Laboratory results from ChEMBL document CHEMBL4177771, “Endoplasmic Reticulum-Localized Two-Photon-Absorbing Boron Dipyrromethenes as Advanced Photosensitizers for Photodynamic Therapy” (J Med Chem, 2018).
Calls of active or inactive are those of the source. The rule behind the calls is not given here.

How the values were obtained:
[1] = Drug uptake in lysosome of human HepG2 cells at 4 uM after 4 hrs by […]-based confocal microscopic method; type: ADME, subcellular; details: hepg2, 4 h
[2] = Drug uptake in endoplasmic reticulum of human HepG2 cells at 4 uM after 4 hrs by ER-tracker green-based confocal microscopic method; type: ADME, subcellular; details: hepg2, 4 h
Method in brief: (§1)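 Cells on glass-bottom dishes given 2 μM for 2 h or 4 μM for 4 h at 37 °C. After PBS washes, stained in HBSS with 0.2 μM ER-tracker or Mito-tracker green for 15 min at 37 °C. Confocal imaging: trackers excited at 488 nm, emission 500–570 nm; BODIPY excited at 633 nm, emission 650–760 nm.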

[3] = Drug uptake in mitochondria of human HepG2 cells at 4 uM after 4 hrs by Mito-tracker green-based confocal microscopic method; type: ADME; details: hepg2, 4 h; method in brief: as §1
[4] = Stability of the compound in PBS at 2 uM measured over 25 mins in presence of illumination by halogen lamp; type: physicochemical; details: buffer
[5] = Drug uptake in endoplasmic reticulum of human HeLa cells at 4 uM after 4 hrs by ER-tracker green-based confocal microscopic method; type: ADME, subcellular; method in brief: as §1
[6] = Drug uptake in mitochondria of human HeLa cells at 4 uM after 4 hrs by Mito-tracker green-based confocal microscopic method; type: ADME; method in brief: as §1
[7] = Dark toxicity against human HepG2 cells assessed as decrease in cell viability at 0.5 to 8 uM incubated for 2 hrs by MTT assay; type: cell-based; details: hepg2, 2 h
Method in brief: (§2)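 Cells seeded at 2 × 10^5 cells mL−1 in 96-well plates 24 h before; incubated with compound (0.4–0.0125 μM or 8–0.5 μM series) in dark 2 h, washed with PBS, re-fed, kept unirradiated. MTT (3 mg mL−1) added, 4 h at 37 °C, DMSO added, absorbance at 490 nm. Mean ± SEM of three independent experiments, each in quadruplicate. HepG2 cells were grown in RPMI 1640 and HeLa in DMEM.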

[8] = Induction of singlet oxygen generation in PBS assessed as increase in decay of DPBF at 2 uM by spectroscopic method; type: functional
HepG2 = assay: Photocytotoxicity against human HepG2 cells assessed as decrease in cell viability preincubated in dark for 2 hrs followed by illumination by halogen lamp for 20 mins by MTT assay; type: functional, cell-based
Method in brief: (§3)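 Cells seeded at 2 × 10^5 cells mL−1 in 96-well plates 24 h before; 2 h dark incubation with compound (0.0125–0.4 μM or 0.5–8 μM), PBS wash, re-feed. Then 300 W halogen lamp with red filter (λ > 610 nm), 40 mW cm−2, 20 min at r.t. (48 J cm−2). MTT read-out at 490 nm. IC50 = concentration killing 50% of cells. Three independent experiments, quadruplicate.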

[9] = Induction of singlet oxygen generation in DMF assessed as increase in decay of DPBF at 1 uM by spectroscopic method
[10] = Dark toxicity against human HeLa cells assessed as decrease in cell viability at 0.5 to 8 uM incubated for 2 hrs by MTT assay; type: cell-based; method in brief: as §2
[11] = Drug uptake in human HepG2 cells at 4 uM after 4 hrs by flow cytometric method; type: ADME, cell-based; details: hepg2, 4 h
Method in brief: (§4)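 Cells in 35 mm dishes incubated in RPMI 1640 at 37 °C, 5% CO2, with 2 μM for 2 h or 4 μM for 4 h. Rinsed, trypsinised, pelleted at 400g, resuspended in HBSS. Flow cytometry on 10^4 cells: excitation 640 nm, emission 720–840 nm. Triplicate; mean ± SD of three independent experiments.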

[12] = Drug uptake in lysosome of human HeLa cells at 4 uM after 4 hrs by […]-based confocal microscopic method; type: ADME, subcellular
[13] = Drug uptake in human HeLa cells at 4 uM after 4 hrs by flow cytometric method; type: ADME, cell-based; method in brief: as §4
HeLa = assay: Photocytotoxicity against human HeLa cells assessed as decrease in cell viability preincubated in dark for 2 hrs followed by illumination by halogen lamp for 20 mins by MTT assay; type: functional, cell-based; method in brief: as §3
[14] = Drug uptake in mitochondria of human HeLa cells at 2 uM after 2 hrs by Mito-tracker green-based confocal microscopic method; type: ADME; method in brief: as §1
[15] = Drug uptake in endoplasmic reticulum of human HeLa cells at 2 uM after 2 hrs by ER-tracker green-based confocal microscopic method; type: ADME, subcellular; method in brief: as §1
[16] = Drug uptake in lysosome of human HeLa cells at 2 uM after 2 hrs by […]-based confocal microscopic method; type: ADME, subcellular
[17] = Drug uptake in mitochondria of human HepG2 cells at 2 uM after 2 hrs by Mito-tracker green-based confocal microscopic method; type: ADME; details: hepg2, 2 h; method in brief: as §1
[18] = Drug uptake in endoplasmic reticulum of human HepG2 cells at 2 uM after 2 hrs by ER-tracker green-based confocal microscopic method; type: ADME, subcellular; details: hepg2, 2 h; method in brief: as §1
[19] = Drug uptake in lysosome of human HepG2 cells at 2 uM after 2 hrs by […]-based confocal microscopic method; type: ADME, subcellular; details: hepg2, 2 h

For `COCCOCCOCCn1c2ccccc2c2cc(/C=C/C3=[N+]4C(=C(c5ccc(OCC(=O)NCCc6ccc(S(=O)(=O)NC(=O)NC7CCCCC7)cc6)cc5)c5c(C)c(Br)c(/C=C/c6ccc7c(c6)c6ccccc6n7CCOCCOCCOC)n5[B-]4(F)F)C(C)=C3Br)ccc21`, the Drug uptake [1] was “Not Active”, the Drug uptake [2] was “Active” and the Drug uptake [3] was “Not Active”. For the same compound, the Stability [4] was “Stable”, the Drug uptake [5] was “Active” and the Drug uptake [6] was “Not Active”. For the same compound, the Activity [7] was “Non-Toxic”, the Activity [8] was “Active” and the IC50 (HepG2) was 5.2 µM. The Activity [9] was “Active”, the Activity [10] was “Non-Toxic” and the Drug uptake [11] was “Active”. For the same compound, the Drug uptake [12] was “Not Active”, the Drug uptake [13] was “Active” and the IC50 (HeLa) was 3.2 µM.
For `CCOC(=O)COc1ccc(C2=C3C(C)=C(Br)C(/C=C/c4ccc(OCCOCCOCCOC)cc4)=[N+]3[B-](F)(F)n3c(/C=C/c4ccc(OCCOCCOCCOC)cc4)c(Br)c(C)c32)cc1`, the Drug uptake [14] was “Not Active”, the Drug uptake [15] was “Not Active” and the Drug uptake [16] was “Not Active”. The Drug uptake [17] was “Not Active”, the Drug uptake [18] was “Not Active” and the Drug uptake [19] was “Not Active”.
